Results from PubChem BioAssay.
Active and inactive are the calls of the source.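 How the source made its calls, unless noted: active means visually confirmed hit in the image check and inhibition above 20%; inconclusive means visually confirmed hit but inhibition not above 20%; inactive means no visual hit in the image check.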

Assays:
[1] = inhibitors of TNFa-induced NFkB p65 translocation, primary screen, imaging, HUVEC, MLSMR starter and 10KST1 sets (AID 438;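 active means inhibition above 20% together with a positive visual image hit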;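 further: compound added about 3h40 before a 20 min TNFalpha stimulation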;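 on inhibition: signal is the nuclear over cytoplasmic p65 intensity ratio per well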); conditions: HUVEC TNFa-induced p65 nuclear translocation; cell count: measured here: nuclei count (cytotoxicity indicator), at 2.08 µM; inhibition: at 2 µM, stronger effect = higher value, 0% TNFa-plus-vehicle, 100% no-TNFa wells
[2] = inhibitors of mutant huntingtin aggregation, primary screen, imaging, exon1htt(103Q)mCFP cells, high-content imaging (AID 483;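 active means visual image review flags a hit and inhibition of aggregation exceeds 20%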;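 further: compound exposure lasted 3 days before fixation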;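 on nuclei count: percent of the per-plate median nuclei count of sample wells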); conditions: exon1htt(103Q)mCFP cell line, aggregate imaging, at 2 µM; inhibition of aggregation: stronger effect = higher value; nuclei count: measured here: cell count, toxicity
[3] = inhibitors of E-selectin induction by TNFa, primary screen, imaging, HUVEC, immunofluorescence, MLSMR starter and 10KST1 sets (AID 487); conditions: HUVEC TNFalpha-induced E-selectin immunofluorescence imaging, at 2 µM; inhibition: stronger effect = higher value; nuclei count: measured here: cell number, toxicity;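 on inhibition: signal is fraction of cell area covered by stained E-selectin grains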;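 on nuclei count: 100% = median nuclei count of all wells on the same plate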
[4] = target: Voltage-gated potassium channel subunit beta-2 (Rattus norvegicus) (UniProt P62483); experiment: KvBeta enzyme negative modulators, primary screen, biochemical, NADPH fluorescence (AID 622;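 active means fluorescence slope higher than the sample average by over 3 SD, cut at about -0.22 in these data, passing the limit was not always enough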;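 further: slope of raw intensity against log time taken from 70 to 1610 s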); conditions: recombinant KvBeta, 4-cyanobenzaldehyde reduction, at 10 µM, stronger effect = higher value
Sequence of Voltage-gated potassium channel subunit beta-2 (Rattus norvegicus) (P62483 whole entry, looked up): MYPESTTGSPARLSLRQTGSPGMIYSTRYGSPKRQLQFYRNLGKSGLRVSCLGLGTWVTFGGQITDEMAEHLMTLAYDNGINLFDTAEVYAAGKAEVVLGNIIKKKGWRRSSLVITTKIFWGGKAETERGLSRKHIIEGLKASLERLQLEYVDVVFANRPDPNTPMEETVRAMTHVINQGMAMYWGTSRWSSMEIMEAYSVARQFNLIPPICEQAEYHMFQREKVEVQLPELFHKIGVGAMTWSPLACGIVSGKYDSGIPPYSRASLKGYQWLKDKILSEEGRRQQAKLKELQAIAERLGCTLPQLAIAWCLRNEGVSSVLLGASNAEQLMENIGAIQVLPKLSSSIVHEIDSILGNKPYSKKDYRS

[5] = target: Voltage-gated potassium channel subunit beta-2 (Rattus norvegicus) (UniProt P62483); experiment: KvBeta positive modulators, primary screen, biochemical, NADPH fluorescence (AID 623;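 active means NADPH fluorescence slope more negative than the mean of all samples by about 3 SD, 99.7% confidence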;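 further: fluorescence intensity change per second fitted from 20 to 320 s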); conditions: Recombinant KvBeta, NADPH fluorescence decrease slope, 10 min; at 10 µM; stronger effect = lower value
[6] = target: Muscarinic acetylcholine receptor M4 (Homo sapiens) (UniProt P08173); experiment: compounds altering M4/GIRK thallium flux, either direction, primary screen, M4 allosteric agonist project, cell-based, HEK293 M4/GIRK, BTC-AM (AID 625;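 active means fluorescence slope after compound addition differing from the mean of all tested samples at 99.7% confidence, mostly higher but some lower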;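 further: thallium influx through GIRK channels coupled to M4 in HEK293 cells with BTC-AM dye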); conditions: at 10 µM, actives lie on both sides
Sequence of Muscarinic acetylcholine receptor M4 (Homo sapiens) (P08173 whole entry, looked up): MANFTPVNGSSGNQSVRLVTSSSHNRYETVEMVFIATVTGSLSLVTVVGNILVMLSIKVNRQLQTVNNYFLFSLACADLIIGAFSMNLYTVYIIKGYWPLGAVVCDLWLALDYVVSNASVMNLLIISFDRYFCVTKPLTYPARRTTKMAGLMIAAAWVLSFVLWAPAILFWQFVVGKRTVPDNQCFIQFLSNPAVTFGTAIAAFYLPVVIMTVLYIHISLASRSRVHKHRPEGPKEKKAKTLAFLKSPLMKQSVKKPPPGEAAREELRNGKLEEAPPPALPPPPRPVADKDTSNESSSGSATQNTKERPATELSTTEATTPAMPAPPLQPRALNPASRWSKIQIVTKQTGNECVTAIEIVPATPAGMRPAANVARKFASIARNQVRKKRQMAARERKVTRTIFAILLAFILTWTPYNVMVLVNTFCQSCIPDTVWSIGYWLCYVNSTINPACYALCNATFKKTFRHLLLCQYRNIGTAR
Procedure, shortened: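 Material: HEK293 cells with M4 receptor and GIRK channels; Times: cells overnight at 37 °C, BTC-AM loading 1 h, reads 2 min total; Technique: kinetic BTC-AM fluorescence sampled at 1 Hz, 10 s pre-addition baseline; Read-out basis: slope over 15–24 s of trace normalized to starting intensity; Controls: carbachol positive, DMSO negative.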

[7] = inhibitors of Sendai virus-induced IRF3 signaling, primary screen, TLR/RLR signaling modifier project, cell-based, Sendai virus stimulus, luciferase, 10K MLSCN set (AID 602276;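 active means inhibition at or above 50% at 10 µM; inactive means inhibition below 50%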;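 further: firefly luciferase from ISG56 promoter only with Renilla not read in this screen; 0% = Sendai virus plus DMSO and 100% = medium plus DMSO without virus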); conditions: HEK293 RL24 IRF3 luciferase reporter, at 10 µM, stronger effect = higher value
[8] = inhibitors of poly I:C-induced TLR3 signaling, primary screen, cell-based, poly I:C stimulus, luciferase, 10K MLSCN set (AID 602277;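 active means inhibition of the reporter signal at or above 50%; inactive means inhibition below 50%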); conditions: HEK293-TLR3 RL24 IRF3 luciferase reporter, at 10 µM, stronger effect = higher value

Row | SMILES | cell count [1] | inhibition [1] | inhibition of aggregation [2] | nuclei count [2] [%] | inhibition [3] | nuclei count [3] [%] | fluorescence slope [4] | NADPH fluorescence slope [5] | fluorescence slope [6] | inhibition [7] | inhibition [8]
1 | Cc1cc(C)c(S(=O)(=O)N(C)CC(N)=O)c(C)c1 | 320 | 5.1% (inactive) | -7.6% (inactive) | 103 | -60.9% (inactive) | 111 | -0.489 (inactive) | 4.3e-05 (inactive) | 0.00514 (inactive) | -4.02% (inactive) | -17.9% (inactive)
2 | CCOc1ccc(NC(=O)c2ccncc2)cc1 | 631 | 3.6% (inactive) | 8.2% (inactive) | 98.3 | -122% (inactive) | 106 | -0.466 (inactive) | -4.7e-05 (inactive) | 0.0047 (inactive) | -5.38% (inactive) | -19.1% (inactive)
3 | O=C(C1CCN(S(=O)(=O)Cc2ccccc2)CC1)N1CCN(c2ncccn2)CC1 | 354 | -9.2% (inactive) | 0.1% (inactive) | 67 | 34.3% (inactive) | 96.8 | -0.431 (inactive) | -0.000431 (inactive) | 0.00525 (inactive) | -3.88% (inactive) | -4.47% (inactive)
4 | CCCC(CCC)n1[nH]c(=O)c2c(C)cc(C)nc21 | 357 | 3.8% (inactive) | 7.5% (inactive) | 105 | -29.5% (inactive) | 114 | -0.47 (inactive) | 3.6e-05 (inactive) | 0.00554 (inactive) | 3.13% (inactive) | 4.22% (inactive)
5 | CCN(C#N)c1nc(NC(C)C)nc(NC(C)C)n1 | 354 | 3.3% (inactive) | 14.7% (inactive) | 100 | -0.6% (inactive) | 82.6 | -0.316 (inactive) | -5.2e-05 (inactive) | 0.00491 (inactive) | 0.243% (inactive) | 9.55% (inactive)
6 | O=C(Nc1ccccc1C(=O)NCC1CCCO1)c1ccco1 (centres undefined) | 304 | -8% (inactive) | -23.2% (inactive) | 95.5 | -50.7% (inactive) | 123 | -0.458 (inactive) | 2.2e-05 (inactive) | 0.00531 (inactive) | 9.09% (inactive) | 15.4% (inactive)
7 | Cc1cccc(NCc2ccccc2O)c1 | 454 | 4.9% (inactive) | 1.3% (inactive) | 94.5 | 10.3% (inactive) | 104 | -0.55 (inactive) | -2.3e-05 (inactive) | 0.00568 (inactive) | 10.1% (inactive) | 3.99% (inactive)
8 | COC(=O)C(F)(F)Sc1c(C)[nH]c2ccccc12 | 699 | -2.1% (inactive) | 13.7% (inactive) | 94.7 | 41.7% (inactive) | 108 | -0.444 (inactive) | -1.5e-05 (inactive) | 0.00468 (inactive) | 25.1% (inactive) | 27% (inactive)
9 | CCC(=O)N1CCc2cc(Br)cc(S(=O)(=O)C3(C(=O)OC)CC3)c21 | 469 | 2.5% (inactive) | -5.1% (inactive) | 98.8 | 3.4% (inactive) | 97.1 | -0.554 (inactive) | -3.7e-05 (inactive) | 0.00618 (inactive) | 17% (inactive) | 18% (inactive)
10 | CCOc1ccccc1NC(=O)N1C2CCCC1CC(NC(=O)C1CC1)C2 (centres undefined) | 417 | -3.2% (inactive) | 6.6% (inactive) | 110 | -75.6% (inactive) | 97.6 | -0.515 (inactive) | 4.4e-06 (inactive) | 0.00474 (inactive) | 17.1% (inactive) | 23.8% (inactive)
11 | CCOC(=O)c1c(C)[nH]c(C=Nc2ccccc2)c1O | 666 | 4.3% (inactive) | 12.6% (inactive) | 88.7 | -28.4% (inactive) | 103 | -0.598 (inactive) | 5.5e-06 (inactive) | 0.00349 (inactive) | -11% (inactive) | -41.4% (inactive)
12 | COC(=O)c1c(C)oc2ccc(NS(=O)(=O)c3cccs3)cc12 | 435 | 3.4% (inactive) | 1.4% (inactive) | 99.1 | -85.7% (inactive) | 114 | -0.534 (inactive) | -8.8e-05 (inactive) | 0.0032 (inactive) | 20.8% (inactive) | 10.9% (inactive)
13 | O=S(=O)(NCC1CCCO1)c1cccc(C(F)(F)F)c1 (centres undefined) | 611 | -4.8% (inactive) | -6.4% (inactive) | 100 | -51.8% (inactive) | 159 | -0.568 (inactive) | 4.6e-05 (inactive) | 0.00471 (inactive) | 1.55% (inactive) | 12.2% (inactive)
14 | Cc1ccc(-c2[nH]nc3c2C(c2ccc(OC(=O)N4CCOCC4)cc2)C(C#N)=C(N)O3)cc1 (centres undefined) | 742 | 10.8% (inactive) | 0.2% (inactive) | 97.7 | -39.7% (inactive) | 104 | -0.577 (inactive) | -4.2e-05 (inactive) | 0.00718 (inactive) | 4.48% (inactive) | 9.32% (inactive)
